Screening data from PubChem.
In the library only some 1.7% were active in any assay of this set; here they are far more common.
SUMO1-SIM PPI – modulators of SUMO1 protein-protein interactions, primary screen, biochemical, uHTS; Small ubiquitin-related modifier 1 (Homo sapiens), P63165; inhibition, % at 20 µM; hit rate 0.33% among 360,000; SUMO1 binding to a labelled peptide, TR-FRET, 1 h; in the data active = inhibition above about 37%
CASP6 VEID inh – human caspase-6 inhibitors, primary screen, biochemical, VEID-R110 fluorescence, single point, set 2; P55212; purified caspase-6, Z-VEID-R110 cleavage fluorescence; inhibition, % at 12.5 µM; hit rate 0.53% among 350,000;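 active = mean inhibition across replicates at least about 35%, with every replicate also reaching that limit, limit read from the data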;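 also: 0% = median of neutral control wells and 100% = no fluorescence left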
Target sequence (P55212 24-179 limits assumed): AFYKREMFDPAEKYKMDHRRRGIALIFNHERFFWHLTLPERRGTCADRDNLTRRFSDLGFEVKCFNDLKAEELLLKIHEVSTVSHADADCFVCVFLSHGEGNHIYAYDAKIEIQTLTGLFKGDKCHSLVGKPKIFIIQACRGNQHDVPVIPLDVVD
Target sequence (P55212 194-293 limits assumed): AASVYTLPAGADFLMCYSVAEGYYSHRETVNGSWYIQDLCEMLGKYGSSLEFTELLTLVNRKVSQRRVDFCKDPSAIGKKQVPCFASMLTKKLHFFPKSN
LMPTP inh – LMPTP phosphatase inhibitors, primary screen, biochemical, fluorescence intensity, uHTS. Low molecular weight phosphotyrosine protein phosphatase (Homo sapiens), P24666. recombinant LMPTP-A, OMFP fluorogenic substrate. AID 651560, 2012. hit rate 0.22% among 360,000. inhibition, % at 20 µM;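 active = compounds that cut the enzyme signal by at least half of the control window in the single-dose screen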;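 also: plate controls were DMSO wells with enzyme plus substrate for no effect and substrate without enzyme for full effect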
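Test system: LMPTP-A phosphatase enzyme. Amount: LMPTP-A at 0.625 nM final in the reaction. Reagent: OMFP substrate, 400 µM final. Times: 50 min at room temperature. Signal: endpoint fluorescence intensity from OMFP dephosphorylation. Read-out basis: % inhibition. Benchmarks: no-enzyme and uninhibited controls.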
DNMT1 block – human DNMT1 methyltransferase inhibitors, primary screen, biochemical, molecular beacon, fluorescence, HinP1I cleavage, uHTS; DNA (cytosine-5)-methyltransferase 1 (Homo sapiens), P26358; inhibition (reported as % activation of signal), % at 10 µM; hit rate 0.83% among 360,000; in the data active = inhibition above about 50%
Scp-1 inhibitor – Scp-1 phosphatase inhibitors, primary screen, biochemical, colorimetric, uHTS | Carboxy-terminal domain RNA polymerase II polypeptide A small phosphatase 1 (Homo … | Recombinant Scp1, phosphopeptide, malachite green phosphate absorbance | inhibition, % at 20 µM | hit rate 0.88% among 340,000 | AID 493091, 2011;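 active = inhibition above about 50% at 20 µM, limit read from the data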;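 also: plate controls were DMSO wells with enzyme for no effect and wells lacking enzyme for full effect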
Target sequence (Q9GZU7 76-261 limits assumed): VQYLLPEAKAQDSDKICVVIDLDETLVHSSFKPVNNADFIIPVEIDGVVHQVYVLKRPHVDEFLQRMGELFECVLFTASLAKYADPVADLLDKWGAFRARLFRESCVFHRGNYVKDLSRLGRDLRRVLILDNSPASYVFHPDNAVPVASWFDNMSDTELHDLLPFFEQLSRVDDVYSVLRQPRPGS
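System: truncated SCP-1 phosphatase (76-261aa); medium: Tris acetate buffer pH 5.5 with MgCl2 and Tween-20; incubation: 45 min room-temperature reaction, 5 min colour, 30 min stabiliser; compound: single 20 µM dose, 1% DMSO; reagent: Phosphorylated 17-residue peptide substrate; read-out: % inhibition at 20 µM; technique: colorimetric free-phosphate detection, absorbance 630 nm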
STEP inh – STEP phosphatase inhibitors, primary screen, biochemical, fluorescence intensity, uHTS; Tyrosine-protein phosphatase non-receptor type 5 (Homo sapiens), P54829; recombinant STEP, OMFP fluorogenic substrate; inhibition, % at 20 µM; hit rate 0.25% among 360,000; AID 588621, 2011;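 active = inhibition at 20 µM, scaled per plate between control wells, above about 37%, limit read from the data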;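 also: 0% = DMSO with enzyme and substrate and 100% = substrate only without enzyme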
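Material: STEP (striatal-enriched tyrosine phosphatase) enzyme, cell-free; Compound dosing: 20 µM single dose in 1% DMSO; Technique: fluorescence read at 480 nm ex / 540 nm em; Times: reaction 20 min, ambient temperature; Medium: 50 mM Bis-Tris pH 6.0 with 2.5 mM DTT and 0.005% Tween 20; Also added: OMFP at 25 µM.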
DNMT1 confirm – DNMT1 methyltransferase inhibitor retest, confirmation, biochemical, molecular beacon, fluorescence, single concentration; hit rate 8% among 2,300; AID 602385, 2012; inhibition, % at 10 µM; shares compounds with DNMT1 block; DNMT1 molecular beacon HinP1I cleavage;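 active = average inhibition of at least 30% in the single-concentration confirmation test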
Beacon interf – beacon fluorescence artifact counter-screen. shares compounds with DNMT1 block. DNMT1 molecular beacon spectral interference counterscreen, fluorescence 485/520. activation (fluorescence interference), % at 10 µM. hit rate 1% among 2,300. AID 602387;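 active = activation of at least 30% at 10 µM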;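 also: DNMT1 catalytic domain with a HinP1I cleavage step and a FAM/dabcyl DNA beacon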
* marks the source's active call; other numbers are inactive results; · = not tested or not shown.

SMILES	SUMO1-SIM PPI	CASP6 VEID inh	LMPTP inh	DNMT1 block	Scp-1 inhibitor	STEP inh	DNMT1 confirm	Beacon interf
CCc1cc(C(=O)N2CCN(C(=O)c3ccco3)CC2)sc1C	9	0	0	-2	-6	-3	·	·
COC(=O)c1ccccc1NC(=O)CN(C1CCCCC1)S(C)(=O)=O	-1	·	0	3	0	4	·	·
O=C(NC1CC1)C1CCN(S(=O)(=O)c2cc(Cl)ccc2Cl)CC1	-1	0	0	5	-2	1	·	·
COc1ccc(N(C(=O)CNC(=O)c2ccco2)C(C(=O)NC2CCCC2)c2cccnc2)cc1 (stereo not given)	2	-1	-1	-1	-8	0	·	·
CCc1nnc2n1N=C(c1ccc(-c3cc(Cl)ccc3Cl)o1)CS2	-5	·	6	66*	5	4	4	0
O=C(Nc1ccc2oc(=O)ccc2c1)c1ccc(-c2ccc(Cl)cc2)o1	-3	·	6	42	0	3	·	·
COCCCn1c(SCC(=O)NC2CCCC2)nnc1-c1cccs1	3	·	-1	2	-1	0	·	·
Cc1cc2nc(/C=C/c3cccnc3)[nH]c2cc1C	-17	0	1	-4	-5	0	·	·
O=C(O)c1ccccc1-c1ccc(/C=C/c2cc(C(F)(F)F)[nH]c(=O)n2)o1	10	4	-4	36	11	-101	·	·
O=C(Nc1cccc(C(F)(F)F)c1)c1cc[n+]([O-])cc1	-6	2	-2	1	45	1	·	·
CN(Cc1ccc(C(C)(C)C)cc1)C(=O)Cc1ccc(S(=O)(=O)N2CCOCC2)s1	1	3	1	71*	-13	2	3	3
CC1(C)C[C@H](O)[C@]2(CO)[C@H](O)C[C@]3(C)C(=CCC4[C@@]5(C)CC[C@H](O)C(C)(C)C5CC[C@]43C)[C@@H]2C1 (stereo not given in full)	3	·	0	71*	-3	0	2	-5
O=C(C1=C(O)C(=O)N(c2nc3ccc(Cl)cc3s2)C1c1ccco1)c1ccco1 (stereo not given)	40*	88*	60*	90*	64*	28	12	4
COC(=O)c1ccc(NC(=O)c2ccc(NC(=O)c3ccco3)cc2)cc1	54*	1	48	58*	7	15	2	-1
NC(=O)NC(=O)Nc1ccccc1Cl	0	·	-1	1	-6	-1	·	·
N/C(=N\OC(=O)c1cccc2ccccc12)c1ccncc1	-28	0	0	2	-2	-1	·	·
CC(=O)N(CN1C(=O)c2ccccc2C1=O)c1ccc2c(c1)oc1ccccc12	-11	·	0	79*	-4	-1	2	2
Cc1ccc(-c2nnc(Nc3cccc(O)c3)c3ccccc23)cc1S(=O)(=O)NCCO	-5	10	1	90*	-2	-1	7	4
CCOC(=O)c1ccccc1NC(=O)C=C(C)C	-3	2	1	6	-1	4	·	·
C=CCn1c(NC(=O)c2ccccc2Cl)c(C#N)c2nc3ccccc3nc21	53*	·	12	64*	-7	4	-1	-4
CN(CC(=O)Nc1cccc(F)c1)C(=O)c1cc(-c2ccco2)nc2ccccc12	11	10	34	87*	83*	16	9	0
O=C(Nc1ccc2oc(=O)ccc2c1)c1ccc(-c2cccc(Cl)c2)o1	4	1	21	91*	-2	2	-2	-8
